Measured values: ChEMBL document CHEMBL4261518, “Side chain-functionalized aniline-derived ursolic acid derivatives as multidrug resistance reversers that block the nuclear factor-kappa B (NF-κB) pathway and cell proliferation” (Medchemcomm, 2017)

How the values were obtained:
[1] = test system: L02; experiment: Cytotoxicity against human HL7702 cells after 48 hrs by MTT assay; type: cell-based; settings: L02, 48 h
How it was run: (§1)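 Cells grown overnight in DMEM + 10% FBS at 37 °C under 5% CO2, then given a range of compound concentrations for 48 h. MTT added for about 4 h, medium replaced by DMSO, absorbance read at 570/630 nm. IC50 reported as mean ± SD of five independent experiments.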

[2] = Resistant factor, ratio of IC50 for human NCI-H460/DOX cells to IC50 for human NCI-H460 cells; type: functional
[3] = Inhibition of TNFalpha-induced NF-kB (unknown origin) activation expressed in human NCI-H460 cells after 7 hrs by luciferase reporter gene assay; type: cell-based; settings: NCI-H460, 7 h
How it was run: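 NCI-H460 cells transiently co-transfected with pNF-κB-Luc reporter and pSV-β-galactosidase internal control by lipofectamine. Medium changed after 6 h, then 6 h further culture. TNF-α (15 ng ml–1) plus compound given together for 7 h. Luciferase ratio to TNF-α-only cells, corrected for non-TNF background and viability. IC50 from sigmoidal variable-slope fit.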

[4] = test system: T-24; experiment: Cytotoxicity against human T24 cells after 48 hrs by MTT assay; type: functional, cell-based; settings: T-24, 48 h; how it was run: as §1
[5] = test system: MGC-803; experiment: Cytotoxicity against human MGC803 cells after 48 hrs by MTT assay; type: functional, cell-based; settings: MGC-803, 48 h; how it was run: as §1
[6] = test system: NCI-H460; experiment: Cytotoxicity against human NCI-H460 cells after 48 hrs by MTT assay; type: functional, cell-based; settings: NCI-H460, 48 h; how it was run: as §1
[7] = test system: HepG2; experiment: Cytotoxicity against human HepG2 cells after 48 hrs by MTT assay; type: functional, cell-based; settings: HepG2, 48 h; how it was run: as §1
[8] = Cytotoxicity against human NCI-H460/DOX cells after 48 hrs by MTT assay; type: functional, cell-based; settings: NCI-H460, 48 h; how it was run: as §1
[9] = Cytotoxicity against human HepG2/DOX cells after 48 hrs by MTT assay; type: functional, cell-based; how it was run: as §1
[10] = Resistant factor, ratio of IC50 for human HepG2/DOX cells to IC50 for human HepG2 cells; type: functional
[11] = test system: A549; experiment: Cytotoxicity against human A549 cells after 48 hrs by MTT assay; type: functional, cell-based; settings: A549, 48 h; how it was run: as §1
[12] = test system: NCI-H460; experiment: Cytotoxicity against human NCI-H460 cells harboring pNF-kB-Luc assessed as reduction in cell viability after 7 hrs by MTT assay relative to control; parameters: concentration or dose not given beside the values; settings: nci-h460, 7 h
[13] = Cytotoxicity against human SPCA2 cells after 48 hrs by MTT assay; type: functional, cell-based; settings: SPCA2, 48 h; how it was run: as §1

Row | IC50 [3] | SMILES | IC50 [1] | Ratio IC50 [2] | IC50 [4] | IC50 [5] | IC50 [6] | IC50 [7] | IC50 [8] | IC50 [9] | Ratio IC50 [10] | IC50 [11] | Activity [12] | IC50 [13]
1 | 5.43 µM | Cc1ccc(NC(=O)[C@]23CC[C@@H](C)[C@H](C)[C@H]2C2=CC[C@@H]4[C@@]5(C)CCC(=O)C(C)(C)[C@@H]5CC[C@@]4(C)[C@]2(C)CC3)cc1 | > 50 µM | 1.76 | 20.1 µM | 18.6 µM | 11.9 µM | 17.6 µM | 20.9 µM | 28.5 µM | 1.62 | 17.9 µM | < 5% | 17.3 µM
2 | 2.33 µM | CC(=O)O[C@H]1CC[C@]2(C)[C@H]3CC=C4[C@@H]5[C@@H](C)[C@H](C)CC[C@]5(C(=O)Nc5ccccc5)CC[C@@]4(C)[C@]3(C)CC[C@H]2C1(C)C | > 50 µM | 1.52 | 13.1 µM | 14.8 µM | 11.4 µM | 12.6 µM | 17.2 µM | 27.4 µM | 2.17 | 12.9 µM | < 5% | 11.7 µM
3 | 2.26 µM | CC(=O)O[C@H]1CC[C@]2(C)[C@H]3CC=C4[C@@H]5[C@@H](C)[C@H](C)CC[C@]5(C(=O)Nc5ccc(C)cc5)CC[C@@]4(C)[C@]3(C)CC[C@H]2C1(C)C | > 50 µM | 1.4 | 10.6 µM | 13.4 µM | 9.6 µM | 12.5 µM | 13.5 µM | 20.4 µM | 1.63 | 10.3 µM | < 5% | 11.2 µM
4 | 4.8 µM | CC(=O)O[C@H]1CC[C@]2(C)[C@H]3CC=C4[C@@H]5[C@@H](C)[C@H](C)CC[C@]5(C(=O)Nc5ccc(C)c(C)c5)CC[C@@]4(C)[C@]3(C)CC[C@H]2C1(C)C | > 50 µM | 1.81 | 16.6 µM | 15 µM | 10.4 µM | 17.4 µM | 18.9 µM | 26.2 µM | 1.51 | 12.4 µM | < 5% | 12.2 µM
